The target in experiment [1] is Sodium-dependent dopamine transporter (Rattus norvegicus, UniProt P23977). The experiment is described as follows: In vitro inhibition of [3H]WIN-35 428 binding to dopamine transporter on rat striatal membranes. It counts as cell membranes, Membrane. The essentials: (§1)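 Compounds dissolved in 10% DMSO. Incubation ended by filtration, and filter-bound radioactivity was counted by liquid scintillation at about 35% efficiency for 3H. IC50 values were determined. Mean ± SEM of three independent experiments, each in triplicate.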
Sodium-dependent dopamine transporter, sequence (P23977 whole entry): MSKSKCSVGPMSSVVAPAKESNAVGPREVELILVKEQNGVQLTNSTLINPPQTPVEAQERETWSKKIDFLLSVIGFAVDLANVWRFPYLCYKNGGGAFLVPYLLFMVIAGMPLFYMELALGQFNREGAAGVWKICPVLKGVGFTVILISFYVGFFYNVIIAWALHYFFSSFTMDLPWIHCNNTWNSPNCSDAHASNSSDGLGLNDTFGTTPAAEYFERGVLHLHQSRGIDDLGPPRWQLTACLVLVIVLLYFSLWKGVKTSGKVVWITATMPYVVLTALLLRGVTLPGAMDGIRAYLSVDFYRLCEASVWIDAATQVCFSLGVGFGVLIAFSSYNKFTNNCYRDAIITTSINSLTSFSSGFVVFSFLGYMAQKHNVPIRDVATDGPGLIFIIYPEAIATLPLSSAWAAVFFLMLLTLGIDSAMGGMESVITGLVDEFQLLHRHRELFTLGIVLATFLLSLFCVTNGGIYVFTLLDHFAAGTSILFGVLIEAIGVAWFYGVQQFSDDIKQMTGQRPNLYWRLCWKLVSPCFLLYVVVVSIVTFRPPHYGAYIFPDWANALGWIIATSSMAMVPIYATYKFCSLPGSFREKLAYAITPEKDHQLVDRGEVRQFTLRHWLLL

In experiment [2] the target is Sodium-dependent serotonin transporter (Rattus norvegicus, UniProt P31652). As to the kind of experiment: In vitro inhibition of [3H]citalopram binding to serotonin transporter on rat striatal membranes. The class given is cell membranes, Membrane. An outline of the steps:
as §1

Experiment [3] addresses Monoamine transporters; serotonin & dopamine (Rattus norvegicus) (UniProt P31652+P23977). As to the kind of experiment: Ratio of inhibitory activity against Serotonin Transporter compared to Dopamine Transporter. It counts as protein assay. The essentials: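 Selectivity is expressed as SERT/DAT, the ratio of binding values from rat striatal membranes. SERT was labelled with [3H]citalopram and DAT with [3H]WIN 35,428. Binding was ended by filtration and counted by scintillation. Values come from three independent experiments, each run in triplicate.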

Monoamine transporters; serotonin & dopamine (Rattus norvegicus), sequence (P23977 whole entry, looked up): as the sequence (P23977 whole entry) above
Monoamine transporters; serotonin & dopamine (Rattus norvegicus), sequence (P31652 whole entry, looked up): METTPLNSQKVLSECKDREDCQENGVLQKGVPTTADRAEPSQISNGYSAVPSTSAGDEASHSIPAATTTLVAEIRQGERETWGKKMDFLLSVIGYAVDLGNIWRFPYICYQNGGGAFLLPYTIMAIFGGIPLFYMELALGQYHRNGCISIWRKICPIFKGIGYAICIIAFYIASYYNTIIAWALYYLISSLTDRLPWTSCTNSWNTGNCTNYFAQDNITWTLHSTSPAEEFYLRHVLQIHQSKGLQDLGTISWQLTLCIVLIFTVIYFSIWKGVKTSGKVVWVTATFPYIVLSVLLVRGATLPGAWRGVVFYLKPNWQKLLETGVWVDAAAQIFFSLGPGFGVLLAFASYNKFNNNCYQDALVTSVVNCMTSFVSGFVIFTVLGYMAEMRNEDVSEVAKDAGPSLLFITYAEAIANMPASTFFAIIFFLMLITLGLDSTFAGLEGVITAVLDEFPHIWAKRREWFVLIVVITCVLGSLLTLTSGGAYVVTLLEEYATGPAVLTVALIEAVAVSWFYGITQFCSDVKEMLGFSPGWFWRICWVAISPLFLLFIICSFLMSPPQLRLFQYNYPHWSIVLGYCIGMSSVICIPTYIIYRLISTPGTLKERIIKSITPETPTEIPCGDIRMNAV
Sodium-dependent serotonin transporter, sequence (P31652 whole entry): as the sequence (P31652 whole entry, looked up) above

For orientation: IC50 means the concentration needed to halve the response being measured. As to `Fc1ccc(CN2CCC(CCOC(c3ccccc3)c3ccc(F)cc3)CC2)cc1` (stereo unspecified), the IC50 in experiment [1] was found to be 14 nM; in experiment [2] it was 1260 nM. In experiment [3], the Ratio came to 89.
On to `Fc1ccc(CN2CCC(CCOC(c3ccccc3)c3ccccc3)CC2)cc1Cl`, for which the half-maximal inhibitory concentration (IC50) in experiment [1] amounted to 28.2 nM; in experiment [2], 2530 nM. Besides, the Ratio in experiment [3] came out at 90.
Take `c1ccc(CN2CCC(CCOC(c3ccccc3)c3ccccc3)CC2)cc1`: the Ratio in experiment [3] was 49.
On to `c1ccc(CN2CCC(CCOC(c3ccccc3)c3cccs3)CC2)cc1` (stereo unspecified), for which the half-maximal inhibitory concentration (IC50) in experiment [1] was found to be 27.2 nM; in experiment [2], 741 nM. Also, in experiment [3], the Ratio was 27.
For `Fc1ccc(CN2CCC(CCOC(c3ccccc3)c3ccccc3)CC2)cc1`, the concentration for half-maximal inhibition (IC50) in experiment [2] worked out at 1920 nM. Also, the Ratio in experiment [3] was 112.
Take `Clc1ccc(CN2CCC(CCOC(c3ccccc3)c3ccccc3)CC2)cc1Cl`: the results for the IC50 in experiment [1] and in experiment [2] were 85.7 nM and 2880 nM, respectively. In addition, the Ratio in experiment [3] is 33.6.
As for `Brc1ccc(CN2CCC(CCOC(c3ccccc3)c3ccccc3)CC2)cc1`, the IC50 in experiment [1] is 31.1 nM; in experiment [2], 1490 nM. For the same compound, the Ratio in experiment [3] stood at 48.
As for `O=[N+]([O-])c1ccc(CN2CCC(CCOC(c3ccccc3)c3ccccc3)CC2)cc1`, the half-maximal inhibitory concentration (IC50) turned out to be 16.4 nM in experiment [1] and 1770 nM in experiment [2]. For the same compound, the Ratio in experiment [3] came out at 108.
For the compound `c1ccc(C(OCCC2CCN(Cc3cc4ccccc4s3)CC2)c2ccccc2)cc1`, the IC50 was found to be 172 nM in experiment [1] and 1540 nM in experiment [2]. Moreover, the Ratio in experiment [3] stood at 8.9.
As for `c1ccc(C(OCCC2CCN(Cc3cccnc3)CC2)c2cccs2)cc1` (stereo unspecified), the IC50 in experiment [1] was determined as 58.3 nM; in experiment [2], 927 nM. Also, the Ratio in experiment [3] turned out to be 15.9.
In the case of `Cc1ccc(CN2CCC(CCOC(c3ccccc3)c3ccccc3)CC2)cc1`, the IC50 was found to be 23 nM in experiment [1] and 1390 nM in experiment [2]. Besides, the Ratio in experiment [3] came out at 60.4.
As to `COc1ccc(CN2CCC(CCOC(c3ccccc3)c3ccccc3)CC2)cc1`, the values for the IC50 in experiment [1] and in experiment [2] were 27.8 nM and 1240 nM, respectively. Moreover, in experiment [3], the Ratio came to 45.
Regarding `Fc1ccc(CN2CCC(CCOC(c3ccccc3)c3ccc(Cl)cc3)CC2)cc1` (stereo unspecified), the half-maximal inhibitory concentration (IC50) came to 52.4 nM in experiment [1] and 1810 nM in experiment [2]. For the same compound, the Ratio in experiment [3] came to 34.4.
On the same counts, the results for `Fc1ccc(CN2CCC(CCOC(c3ccccc3)c3cccs3)CC2)cc1` (stereo unspecified) are 13.8 nM, 1390 nM and 100.
For `c1ccc(C(OCCC2CCN(Cc3cccs3)CC2)c2ccccc2)cc1`, in that order: 59.3 nM, 1250 nM and 21.
Turning to `c1ccc(C(OCCC2CCN(Cc3cccnc3)CC2)c2ccccc2)cc1`, the values for the concentration for half-maximal inhibition (IC50) in experiment [1] and in experiment [2] were 48.6 nM and 680 nM, respectively. The Ratio in experiment [3] was found to be 13.9.
For `Nc1ccc(CN2CCC(CCOC(c3ccccc3)c3ccccc3)CC2)cc1`, the half-maximal inhibitory concentration (IC50) amounted to 101 nM in experiment [1] and 1570 nM in experiment [2]. Further, the Ratio in experiment [3] worked out at 15.6.
Take `Clc1ccc(CN2CCC(CCOC(c3ccccc3)c3ccccc3)CC2)cc1`: the values for the IC50 in experiment [1] and in experiment [2] were 24.7 nM and 1610 nM, respectively. For the same compound, the Ratio in experiment [3] worked out at 65.1.

(Values after ChEMBL document CHEMBL1130016 (J Med Chem, 1997).)
